In the library only some 3.5% were active in any assay of this set; here they are far more common.
RGS4 act – RGS4 potentiators or activators, primary screen, cell-based, HEK293 M3R inducible RGS4, calcium flux; 0.92% of 310,000 active; carbachol calcium flux Fluo4; hits give low values; AID 463111, 2010; B-score at 10 µM;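 active = B-score of the integrated calcium signal more than 4 SD below the library mean, with starting fluorescence not abnormally high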;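 note: negative B-score means reduced calcium response which marks RGS4 activation or potentiation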
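Assay system: Inducible-RGS4 HEK293 cells carrying M3 receptor | Schedule: Compound preincubation 20 min at room temperature before agonist | Signal: Kinetic calcium fluorescence imaging with Fluo4-AM dye, 2 µM | Read-out basis: B score from integrated fluorescence ratio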
RGS4 inh – RGS4 inhibitors, primary screen, cell-based, HEK293 M3R inducible RGS4, calcium flux | Fluo-4 calcium flux; hits give high values; triggered by carbachol at its EC20 | B-score at 10 µM | Regulator of G-protein signaling 4 (Homo sapiens), P49798 | 0.45% of 310,000 active | AID 463165, 2010;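 active = B-score, a plate-corrected calcium signal, over three deviations above library mean, with baseline fluorescence within five deviations of library mean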;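 note: RGS4 expression induced by doxycycline in cells with stable M3 receptor; B-score is computed from the integrated fluorescence ratio over baseline after carbachol; higher B-score means a larger calcium signal and so more RGS4 inhibition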
Target sequence (P49798 whole entry, looked up): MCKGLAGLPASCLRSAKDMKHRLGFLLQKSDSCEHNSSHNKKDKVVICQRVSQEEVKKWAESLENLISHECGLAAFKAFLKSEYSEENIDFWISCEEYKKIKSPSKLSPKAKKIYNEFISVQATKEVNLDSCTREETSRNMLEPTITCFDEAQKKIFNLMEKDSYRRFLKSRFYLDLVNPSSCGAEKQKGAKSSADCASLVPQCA
MrgX1 allo act – positive allosteric modulators of MrgX1, primary screen, HEK293 cells, Fluo-4 calcium flux; Mas-related G-protein coupled receptor member X1 (Homo sapiens), Q96LB2; FDSS; hits give high values; B-score at 10 µM; 0.63% of 310,000 active;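 active = plate-corrected calcium response at least 3 library SD above typical, normal starting fluorescence, not activating the receptor alone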;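 note: compound read alongside a low EC10 to EC30 dose of BAM8-22 agonist; peak minus trough fluorescence over baseline measured at the second addition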
Target sequence (Q96LB2 whole entry, looked up): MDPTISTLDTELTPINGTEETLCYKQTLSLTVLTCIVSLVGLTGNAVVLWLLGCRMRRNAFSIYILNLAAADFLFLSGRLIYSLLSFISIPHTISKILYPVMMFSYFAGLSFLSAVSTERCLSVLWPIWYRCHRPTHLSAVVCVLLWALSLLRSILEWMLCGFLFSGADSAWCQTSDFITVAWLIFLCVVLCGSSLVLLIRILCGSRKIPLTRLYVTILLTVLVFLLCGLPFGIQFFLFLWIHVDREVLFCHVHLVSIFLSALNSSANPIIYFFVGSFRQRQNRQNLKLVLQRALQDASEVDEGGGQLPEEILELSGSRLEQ
MrgX1 agonist – agonists of human MrgX1 receptor, primary screen, HEK293 cells, Fluo-4 calcium flux. Mas-related G-protein coupled receptor member X1 (Homo sapiens), Q96LB2. Fluo-4 calcium fluorescence, agonist mode; hits give high values. B-score at 10 µM. 0.44% of 310,000 active. AID 588627, 2011;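 active = calcium response B-score plate-corrected fluorescence ratio at least 3 library SD, with starting fluorescence B-score inside 5 SD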
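Material: MrgX1-expressing HEK293 cells; input: 15,000 cells per well; doses: test compound given as first of three sequential additions; schedule: overnight plating before 1 h dye loading; technique: Fluo-4 NW calcium-flux fluorescence, kinetic read; evaluation: baseline-normalised fluorescence change ratio, B-scored; control set: plate-wise positive and negative controls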
MrgX1 antagonist – antagonists of human MrgX1 receptor, primary screen, HEK293 cells, Fluo-4 calcium flux. Mas-related G-protein coupled receptor member X1 (Homo sapiens), Q96LB2. BAM8-22 antagonism; hits give low values. B-score at 10 µM. 1.3% of 310,000 active;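 active = calcium-response B-score plate-corrected more than 3 library SD below zero, starting fluorescence within 5 deviations, no agonist response on first addition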;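 note: peak minus trough fluorescence over baseline after final BAM8-22 challenge near maximal dose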
Starred values were filed as active, the others as inactive; i = inactive; / = no result shown.

SMILES | RGS4 act | RGS4 inh | MrgX1 allo act | MrgX1 agonist | MrgX1 antagonist
O=C(c1cccc(C(F)(F)F)c1)C1CCCN(Cc2cccc(OCCO)c2)C1 (centres undefined) | -7.05* | i | i | i | i
CC/C(=N\NC(=O)c1ccncc1)C12CC3CC(CC(C3)C1)C2 | i | i | i | i | i
CC1=NN(C(N)=S)C(=O)C1N=Nc1cccc2ccccc12 (centres undefined) | i | i | i | i | i
CCN(CC)c1ccc(C=C2C(=O)OC(C)(C(C)(C)C)OC2=O)cc1 (centres undefined) | i | i | i | 56* | i
CCN(CC)CC#CCOC(=O)C(O)(c1ccccc1)C1CCCCC1 (centres undefined) | -7.02* | i | i | i | i
COc1ccc(CCNc2ccc([N+](=O)[O-])cn2)cc1 | i | i | i | i | i
Cc1ccccc1CSc1nnc(-c2cccs2)n1Cc1ccco1 | i | i | i | i | i
O=C(Nc1nnc(CC2=CCCCC2)s1)Nc1ccccc1F | i | i | i | i | i
CCN(CC)CCNC(=O)CCCNC(=O)Cn1cnc2sc(C)c(C)c2c1=O | i | i | i | i | -9.13*
COc1cc(C2CC(=O)n3c(nc4ccccc43)S2)cc(OC)c1OC (centres undefined) | i | i | / | / | /
COc1cc(C(=O)NCC(c2cccnc2)N2CCN(c3ccccc3)CC2)cc(OC)c1OC (centres undefined) | i | i | i | i | i
CC1CCCC(C)N1/N=C/c1ccc(C#N)cc1 (centres undefined) | i | i | 8.41* | i | i
COc1ccc(C(C)NC(=O)c2ccc([N+](=O)[O-])cc2)cc1OC (centres undefined) | i | i | i | i | -5.45*
c1ccc(COc2ccc(OCCCCN3CCCC3)cc2)cc1 | -8.85* | i | i | i | i
CCN(CC)c1ccc(/C=C(\C#N)c2ccccn2)cc1 | i | i | i | i | -9.07*
CCCCCn1c(SCc2ccncc2)nc2cc(C(=O)NCc3ccco3)ccc2c1=O | -8.03* | i | i | i | i
O=C(/C=C/c1ccco1)OCC1CCCN2CCCCC12 (centres undefined) | -6.96* | i | i | i | i
Cc1[nH]c2ccccc2c1C(=O)CSc1ccc(Cl)cc1 | i | i | i | i | i
O=C(c1ccc2nc3ccccc3c(=O)n2c1)N1CCN(Cc2ccc3c(c2)OCO3)CC1 | i | i | i | i | -9.63*
COc1cccc(C2=CC(c3ccc(N(C)C)cc3)n3ncnc3N2)c1 (centres undefined) | i | i | i | 48.5* | i
O=S(=O)(c1ccc(Cl)cc1)N1CCN(Cc2c[nH]c3ccccc23)CC1 | -7.55* | i | i | i | i
Nc1ccc2nc3c(=O)n(CCc4ccccc4)c(=O)[nH]c3nc2c1 | i | i | i | i | i
CCCCn1c(SCC(=O)NCc2ccco2)nc2ccccc2c1=O | i | i | i | i | i
CC1(C)CC(=O)C(C=Nc2ccccc2C(=O)O)=C(O)C1 | i | i | i | i | i
COc1ccc(N2C(=O)CSC2c2ccccc2)cc1 (centres undefined) | i | i | i | i | i
SMILES | RGS4 act | RGS4 inh | MrgX1 allo act | MrgX1 agonist | MrgX1 antagonist
CN1CCc2nc3ccc(Cl)cc3c(-c3ccccc3Cl)c2C1 | -8.64* | i | i | i | i
O=C1C(=O)N(Cc2ccccc2)C(=O)N1CCN1C(=O)c2ccccc2C1=O | i | i | i | i | i
CSc1nc(-c2ccco2)cc(C(F)(F)F)c1C#N | i | i | i | i | i
C/C(=N\NC(=O)c1cccc(Cl)c1)C1C(=O)c2ccccc2C1=O | i | i | 18.2* | i | i
COc1cc(/C=N/N=C(N)N)ccc1OCc1ccccc1Cl | i | i | 6.5* | i | i
CNc1nnc(-c2ccc(OC)cc2)s1 | i | i | i | i | i
CC1CC(C)CN(CCCNC(=O)CN2C(=O)c3cccnc3Oc3ccccc32)C1 (centres undefined) | i | i | i | i | i
C=CC[n+]1c(-c2ccccc2)csc1NC(C)(C)C | i | i | i | i | -4.94*
O=C1C2CC=CCC2C(=O)N1c1ccc(NCCc2ccc(Cl)cc2)c([N+](=O)[O-])c1 (centres undefined) | i | i | i | i | i
O=c1c2ccccc2nc(COc2ccccc2)n1/N=C/c1ccc(O)cc1O | -7.81* | i | i | i | i
O=C(c1ccccc1)c1ccc(Oc2ncccn2)cc1 | i | i | i | i | i
O=[N+]([O-])c1ccc(NC(=S)NCc2ccncc2)cc1 | i | i | i | i | -4.67*
O=C(c1cc(-c2ccccc2Cl)nc2ccccc12)N1CCN(c2ccccc2O)CC1 | -7.61* | i | i | i | i
COC(=O)Cn1c(C(=O)N2CCCC2)cc2c1C[C@H]1CN(C(=O)c3ccccc3)[C@@](Cc3ccc(F)cc3)(C(=O)OC)[C@@H]21 | / | / | i | i | i
O=C(Nc1cccc2ccccc12)/C(=C/c1ccc([N+](=O)[O-])cc1)NC(=O)c1ccccc1 | i | i | i | i | i
CN(C)CCCNc1c2ccccc2nc2ccccc12 | i | i | i | i | i
O=C(c1ccccc1)N1CCN(S(=O)(=O)N2CCCCCC2)CC1 | i | i | i | i | i
COc1ccc(CNS(=O)(=O)CCNC(=O)c2ccc(OC)cc2)cc1 | i | i | i | i | -4.9*
CCN1/C(=C/c2cc[n+](C)cc2)C=Cc2cc(C)ccc21 | / | / | i | i | -6.98*
CC1(C)CC(=O)C=C(NCCc2ccccc2)C1 | i | i | i | i | i
COP(=O)(OC)c1nc(-c2ccc([N+](=O)[O-])cc2)oc1N1CCCCC1 | i | i | i | 33* | i
CC1CCCCN1S(=O)(=O)c1ccc(C(=O)Nc2nnc(C3=COCCO3)o2)cc1 (centres undefined) | i | i | i | i | i
COC(=O)CN(c1ccc(Cl)cc1C)S(C)(=O)=O | i | i | i | i | i
COC(=O)C1C2C=CC3(CN(CC4CCCO4)C(=O)C13)O2 (centres undefined) | i | i | i | i | i
COc1ccccc1CCC(=O)OCC(=O)Nc1cccc(S(=O)(=O)N2CCCCC2)c1 | i | i | i | i | -4.74*
COc1ccccc1NC(=O)C1C2C=CC3(CN(Cc4cccnc4)C(=O)C13)O2 (centres undefined) | i | i | i | i | i
